Laboratory results published in ChEMBL document CHEMBL1629614, “Inhibition of methionyl-tRNA synthetase by REP8839 and effects of resistance mutations on enzyme activity” (Antimicrob Agents Chemother, 2009).

Assays:
[1] = compound: C=C(F)c1sc(CNCCCNc2cc(=O)c3ccccc3[nH]2)c(C)c1Br; experiment: Activity of Staphylococcus aureus MetRS I57N, A247E mutant by ATP:PPi exchange assay in presence of methionine
In short: (§1)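 Purified S. aureus MetRS (wild type or mutant; E. coli-expressed, ammonium sulfate cut, anion exchange) at 30 nM. ATP:PPi exchange at 30°C in 100 mM Tris-HCl pH 8.0, 5–10 mM Mg acetate, 80 mM KCl, 2.5 mM DTT, [32P]PPi plus cold PPi equal to ATP. Quenched with EDTA over 1–10 min, PEI-cellulose TLC, phosphorimager. Initial velocities versus varied ATP or methionine fit to Michaelis-Menten.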

[2] = compound: C=C(F)c1sc(CNCCCNc2cc(=O)c3ccccc3[nH]2)c(C)c1Br; experiment: Ratio of Kcat to Km for Staphylococcus aureus MetRS I57N A247E mutant in presence of ATP
In short: (§2)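 Purified recombinant S. aureus MetRS (30 nM) was assayed by ATP:PPi exchange at 30°C in Tris pH 8.0 with Mg acetate, KCl and DTT. [32P]PPi was matched to ATP, and ATP or methionine was varied. Time points from 1 to 10 min were quenched with EDTA, separated by PEI-cellulose TLC and read by phosphorimager. Initial rates were fitted to Michaelis-Menten.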

[3] = compound: C=C(F)c1sc(CNCCCNc2cc(=O)c3ccccc3[nH]2)c(C)c1Br; experiment: Ratio of Kcat to Km for Staphylococcus aureus MetRS I57N A247E mutant in presence of methionine; in short: as §2
[4] = compound: C=C(F)c1sc(CNCCCNc2cc(=O)c3ccccc3[nH]2)c(C)c1Br; experiment: Activity of streptococcus aureus MetRS I57N, A247E mutant by scintillation proximity assay in presence of tRNA; details: Staphylococcus aureus
[5] = compound: C=C(F)c1sc(CNCCCNc2cc(=O)c3ccccc3[nH]2)c(C)c1Br; experiment: Ratio of Kcat to Km for Staphylococcus aureus MetRS I57N A247E mutant in presence of tRNA
In short: (§3)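 Purified recombinant S. aureus MetRS was assayed by tRNA aminoacylation at 30°C for 1 to 7.5 min to obtain initial rates. Buffer was Tris pH 8.0 with Mg acetate, 2.5 mM ATP, KCl, DTT, BSA, [3H]methionine and crude E. coli tRNA. Reactions were EDTA-stopped, and charged tRNA was read by scintillation proximity with polylysine beads at pH 2.0.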

[6] = compound: C=C(F)c1sc(CNCCCNc2cc(=O)c3ccccc3[nH]2)c(C)c1Br; experiment: Activity of Staphylococcus aureus MetRS I57N, A247E mutant by ATP:PPi exchange assay in presence of ATP; in short: as §1
[7] = compound: C=C(F)c1sc(CNCCCNc2cc(=O)c3ccccc3[nH]2)c(C)c1Br; experiment: Activity of Staphylococcus aureus MetRS G54S mutant by ATP:PPi exchange assay in presence of methionine; in short: as §1
[8] = compound: C=C(F)c1sc(CNCCCNc2cc(=O)c3ccccc3[nH]2)c(C)c1Br; experiment: Ratio of Kcat to Km for Staphylococcus aureus MetRS G54S mutant in presence of ATP; in short: as §2
[9] = compound: C=C(F)c1sc(CNCCCNc2cc(=O)c3ccccc3[nH]2)c(C)c1Br; experiment: Ratio of Kcat to Km for Staphylococcus aureus MetRS G54S mutant in presence of methionine; in short: as §2
[10] = compound: C=C(F)c1sc(CNCCCNc2cc(=O)c3ccccc3[nH]2)c(C)c1Br; experiment: Activity of streptococcus aureus MetRS G54S mutant by scintillation proximity assay in presence of tRNA; details: Staphylococcus aureus
[11] = compound: C=C(F)c1sc(CNCCCNc2cc(=O)c3ccccc3[nH]2)c(C)c1Br; experiment: Ratio of Kcat to Km for Staphylococcus aureus MetRS G54S mutant in presence of tRNA; in short: as §3
[12] = compound: C=C(F)c1sc(CNCCCNc2cc(=O)c3ccccc3[nH]2)c(C)c1Br; experiment: Activity of Staphylococcus aureus MetRS G54S mutant by ATP:PPi exchange assay in presence of ATP; in short: as §1
[13] = compound: C=C(F)c1sc(CNCCCNc2cc(=O)c3ccccc3[nH]2)c(C)c1Br; experiment: Activity of Staphylococcus aureus MetRS I57N, I238F mutant by ATP:PPi exchange assay in presence of methionine; in short: as §1
[14] = compound: C=C(F)c1sc(CNCCCNc2cc(=O)c3ccccc3[nH]2)c(C)c1Br; experiment: Ratio of Kcat to Km for Staphylococcus aureus MetRS I57N I238F mutant in presence of ATP; in short: as §2
[15] = compound: C=C(F)c1sc(CNCCCNc2cc(=O)c3ccccc3[nH]2)c(C)c1Br; experiment: Ratio of Kcat to Km for Staphylococcus aureus MetRS I57N I238F mutant in presence of methionine; in short: as §2
[16] = compound: C=C(F)c1sc(CNCCCNc2cc(=O)c3ccccc3[nH]2)c(C)c1Br; experiment: Activity of streptococcus aureus MetRS I57N, I238F mutant by scintillation proximity assay in presence of tRNA; details: Staphylococcus aureus
[17] = compound: C=C(F)c1sc(CNCCCNc2cc(=O)c3ccccc3[nH]2)c(C)c1Br; experiment: Ratio of Kcat to Km for Staphylococcus aureus MetRS I57N I238F mutant in presence of tRNA; in short: as §3
[18] = compound: C=C(F)c1sc(CNCCCNc2cc(=O)c3ccccc3[nH]2)c(C)c1Br; experiment: Activity of Staphylococcus aureus MetRS I57N, I238F mutant by ATP:PPi exchange assay in presence of ATP; in short: as §1

B1: Methionine--tRNA ligase (Staphylococcus aureus subsp. aureus MW2), Q8NY00 I57N,A247E (protein)
chain: MAKETFYITTPIYYPSGNLHIGHAYSTVAGDVIARYKRMQGYDVRYLTGTDEHGQKNQEKAQKAGKTEIEYLDEMIAGIKQLWAKLEISNDDFIRTTEERHKHVVEQVFERLLKQGDIYLGEYEGWYSVPDETYYTESQLVDPQYENGKIIGGKSPDSGHEVELVKEESYFFNISKYTDRLLEFYDQNPDFIQPPSRKNEMINNFIKPGLADLAVSRTSFNWGVHVPSNPKHVVYVWIDALVNYISELGYLSDDESLFNKYWPADIHLMAKEIVRFHSIIWPILLMALDLPLPKKVFAHGWILMKDGKMSKSKGNVVDPNILIDRYGLDATRYYLMRELPFGSDGVFTPEAFVERTNFDLANDLGNLVNRTISMVNKYFDGELPAYQGPLHELDEEMEAMALETVKSYTESMESLQFSVALSTVWKFISRTNKYIDETTPWVLAKDDSQKDMLGNVMAHLVENIRYAAVLLRPFLTHAPKEIFEQLNINNPQFMEFSSLEQYGVLTESIMVTGQPKPIFPRLDSEAEIAYIKESMQPPATEEEKEEIPSKPQIDIKDFDKVEIKAATIINAEHVKKSDKLLKIQVDLDSEQRQIVSGIAKFYTPDDIIGKKVAVVTNLKPAKLMGQKSEGMILSAEKDGVLTLVSLPSAIPNGAVIK
- Km [1]: 250 µM
- kcat [1]: 11 s⁻¹
- kcat/Km [2]: 5000 M⁻¹ s⁻¹
- kcat/Km [3]: 40000 M⁻¹ s⁻¹
- Km [4]: 0.45 µM
- kcat [4]: 0.008 s⁻¹
- kcat/Km [5]: 18000 M⁻¹ s⁻¹
- Km [6]: 2230 µM

B2: Methionine--tRNA ligase (Staphylococcus aureus subsp. aureus MW2), Q8NY00 G54S (protein)
chain: MAKETFYITTPIYYPSGNLHIGHAYSTVAGDVIARYKRMQGYDVRYLTGTDEHSQKIQEKAQKAGKTEIEYLDEMIAGIKQLWAKLEISNDDFIRTTEERHKHVVEQVFERLLKQGDIYLGEYEGWYSVPDETYYTESQLVDPQYENGKIIGGKSPDSGHEVELVKEESYFFNISKYTDRLLEFYDQNPDFIQPPSRKNEMINNFIKPGLADLAVSRTSFNWGVHVPSNPKHVVYVWIDALVNYISALGYLSDDESLFNKYWPADIHLMAKEIVRFHSIIWPILLMALDLPLPKKVFAHGWILMKDGKMSKSKGNVVDPNILIDRYGLDATRYYLMRELPFGSDGVFTPEAFVERTNFDLANDLGNLVNRTISMVNKYFDGELPAYQGPLHELDEEMEAMALETVKSYTESMESLQFSVALSTVWKFISRTNKYIDETTPWVLAKDDSQKDMLGNVMAHLVENIRYAAVLLRPFLTHAPKEIFEQLNINNPQFMEFSSLEQYGVLTESIMVTGQPKPIFPRLDSEAEIAYIKESMQPPATEEEKEEIPSKPQIDIKDFDKVEIKAATIINAEHVKKSDKLLKIQVDLDSEQRQIVSGIAKFYTPDDIIGKKVAVVTNLKPAKLMGQKSEGMILSAEKDGVLTLVSLPSAIPNGAVIK
- Km [7]: 75 µM
- kcat [7]: 5 s⁻¹
- kcat/Km [8]: 10000 M⁻¹ s⁻¹
- kcat/Km [9]: 70000 M⁻¹ s⁻¹
- Km [10]: 0.27 µM
- kcat [10]: 0.009 s⁻¹
- kcat/Km [11]: 33000 M⁻¹ s⁻¹
- Km [12]: 500 µM

B3: Methionine--tRNA ligase (Staphylococcus aureus subsp. aureus MW2), Q8NY00 I57N,I238F (protein)
chain: MAKETFYITTPIYYPSGNLHIGHAYSTVAGDVIARYKRMQGYDVRYLTGTDEHGQKNQEKAQKAGKTEIEYLDEMIAGIKQLWAKLEISNDDFIRTTEERHKHVVEQVFERLLKQGDIYLGEYEGWYSVPDETYYTESQLVDPQYENGKIIGGKSPDSGHEVELVKEESYFFNISKYTDRLLEFYDQNPDFIQPPSRKNEMINNFIKPGLADLAVSRTSFNWGVHVPSNPKHVVYVWFDALVNYISALGYLSDDESLFNKYWPADIHLMAKEIVRFHSIIWPILLMALDLPLPKKVFAHGWILMKDGKMSKSKGNVVDPNILIDRYGLDATRYYLMRELPFGSDGVFTPEAFVERTNFDLANDLGNLVNRTISMVNKYFDGELPAYQGPLHELDEEMEAMALETVKSYTESMESLQFSVALSTVWKFISRTNKYIDETTPWVLAKDDSQKDMLGNVMAHLVENIRYAAVLLRPFLTHAPKEIFEQLNINNPQFMEFSSLEQYGVLTESIMVTGQPKPIFPRLDSEAEIAYIKESMQPPATEEEKEEIPSKPQIDIKDFDKVEIKAATIINAEHVKKSDKLLKIQVDLDSEQRQIVSGIAKFYTPDDIIGKKVAVVTNLKPAKLMGQKSEGMILSAEKDGVLTLVSLPSAIPNGAVIK
- Km [13]: 85 µM
- kcat [13]: 13 s⁻¹
- kcat/Km [14]: 8000 M⁻¹ s⁻¹
- kcat/Km [15]: 150000 M⁻¹ s⁻¹
- Km [16]: 0.89 µM
- kcat [16]: 0.066 s⁻¹
- kcat/Km [17]: 74000 M⁻¹ s⁻¹
- Km [18]: 1610 µM
